Key:
Format in all cases: tissue-based
[1] = target: T1, Adrenergic receptor alpha-2 (Rattus norvegicus, UniProt P22086+P19328+P22909); assay: Antagonist activity at alpha-2 adrenoreceptor in Sprague-Dawley rat prostatic vas deferens assessed as reversal of clonidine-inhibited twitch responses of field-stimulated prostatic portion of vas deferens after 30 mins by Schild plot analysis
T1 sequence (P22086 whole entry): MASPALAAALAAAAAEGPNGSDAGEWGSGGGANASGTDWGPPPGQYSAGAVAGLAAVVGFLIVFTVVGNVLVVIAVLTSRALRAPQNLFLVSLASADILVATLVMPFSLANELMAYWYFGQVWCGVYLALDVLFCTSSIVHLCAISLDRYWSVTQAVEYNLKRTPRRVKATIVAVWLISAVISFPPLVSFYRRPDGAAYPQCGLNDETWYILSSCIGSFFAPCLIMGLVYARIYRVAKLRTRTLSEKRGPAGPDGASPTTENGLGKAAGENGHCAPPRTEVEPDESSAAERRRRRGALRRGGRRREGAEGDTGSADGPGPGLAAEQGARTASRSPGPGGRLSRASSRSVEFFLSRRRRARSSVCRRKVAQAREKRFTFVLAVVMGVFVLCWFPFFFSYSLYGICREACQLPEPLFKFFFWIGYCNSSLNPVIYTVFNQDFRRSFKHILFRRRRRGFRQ
T1 sequence (P19328 whole entry): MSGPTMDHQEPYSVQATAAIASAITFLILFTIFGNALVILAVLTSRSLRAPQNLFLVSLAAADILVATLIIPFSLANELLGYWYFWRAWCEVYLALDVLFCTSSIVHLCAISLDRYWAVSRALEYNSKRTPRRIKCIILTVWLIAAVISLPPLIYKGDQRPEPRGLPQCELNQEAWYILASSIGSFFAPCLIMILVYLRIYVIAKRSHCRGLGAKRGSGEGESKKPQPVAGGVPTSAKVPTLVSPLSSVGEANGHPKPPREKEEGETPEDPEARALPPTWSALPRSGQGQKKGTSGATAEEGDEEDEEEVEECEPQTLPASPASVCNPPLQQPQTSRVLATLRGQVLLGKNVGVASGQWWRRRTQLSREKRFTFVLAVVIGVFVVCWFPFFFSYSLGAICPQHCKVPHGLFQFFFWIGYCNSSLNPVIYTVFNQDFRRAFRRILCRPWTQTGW
T1 sequence (P22909 whole entry): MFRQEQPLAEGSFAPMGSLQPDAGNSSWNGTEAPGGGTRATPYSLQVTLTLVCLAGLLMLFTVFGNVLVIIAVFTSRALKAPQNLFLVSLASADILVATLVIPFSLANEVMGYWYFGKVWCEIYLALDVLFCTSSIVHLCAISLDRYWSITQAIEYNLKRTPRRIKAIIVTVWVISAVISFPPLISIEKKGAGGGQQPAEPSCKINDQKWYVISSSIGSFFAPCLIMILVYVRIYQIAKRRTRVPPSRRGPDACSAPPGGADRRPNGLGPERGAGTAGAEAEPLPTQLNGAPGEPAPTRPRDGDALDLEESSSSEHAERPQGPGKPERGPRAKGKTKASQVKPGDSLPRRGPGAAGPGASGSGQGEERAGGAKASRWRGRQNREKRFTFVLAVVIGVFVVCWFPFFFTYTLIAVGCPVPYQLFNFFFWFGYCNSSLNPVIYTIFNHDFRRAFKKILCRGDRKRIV
Procedure, shortened: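 Prostatic vas deferens in bath with propranolol 1 μM and desipramine 0.01 μM throughout. A cumulative clonidine control curve was run, then a second curve after 30 min antagonist equilibration. pA₂ from Schild plot of log(DR−1) vs log[antagonist], at least three antagonist concentrations, 3−5 repeats each.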

Rattus norvegicus [2] = species on record: Rattus norvegicus; assay: Selectivity ratio of Ki for alpha-1D adrenoreceptor in Sprague-Dawley rat thoracic aorta to Ki for alpha-1B adrenoreceptor in Sprague-Dawley rat spleen
Rattus norvegicus [3] = species on record: Rattus norvegicus; assay: Selectivity ratio of Ki for alpha-1D adrenoreceptor in Sprague-Dawley rat thoracic aorta to Ki for alpha-1A adrenoreceptor in Sprague-Dawley rat prostatic vas deferens
Rattus norvegicus [4] = species on record: Rattus norvegicus; assay: Selectivity ratio of Ki for alpha-1D adrenoreceptor in Sprague-Dawley rat thoracic aorta to Ki for alpha-1A adrenoreceptor in Sprague-Dawley rat prostate

Structure (SMILES)	pA2 [1]	Ratio Ki (Rattus norvegicus [2])	Ratio Ki (Rattus norvegicus [3])	Ratio Ki (Rattus norvegicus [4])
COc1ccc2c(c1OCCNC[C@H]1COc3ccccc3O1)NCC2.Cl.Cl	6.05			
COc1ccc2c(c1OCCNC[C@H]1COc3ccccc3O1)OCC2.Cl	6.63	12	129	50
COc1ccc2ccoc2c1OCCNC[C@H]1COc2ccccc2O1.Cl	6.55	2	6	
COc1ccc2cc[nH]c2c1OCCNC[C@H]1COc2ccccc2O1	6.09			

Source: ChEMBL document CHEMBL2417545, “6-methoxy-7-benzofuranoxy and 6-methoxy-7-indolyloxy analogues of 2-[2-(2,6-Dimethoxyphenoxy)ethyl]aminomethyl-1,4-benzodioxane (WB4101):1 discovery of a potent and selective α1D-adrenoceptor antagonist” (J Med Chem, 2013)
